Assay results as given in ChEMBL document CHEMBL5724801, “EUbOPEN Chemogenomics Library - Multiplex” (2024).
“And” between values parts separate entries of the source, which are not always exact repeats. Equal entries are not always repeated.

Tested on: U2OS
Experiment: Multiplex assay against U2OS
Type: toxicity, cell-based
Conditions: human
How it was run: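 Per cents of healthy-nucleus cells form the tubulin, mitochondrial-mass and membrane-permeability phenotype values. Live cells were stained at seeding with Hoechst33342, BioTracker Green Microtubule Cytoskeleton Dye, MitoTracker Red and Annexin V Alexa Fluor 680. After compound addition they were imaged on a CQ1 microscope at 37°C and 5% CO2, and CellPathfinder machine-learning gating split them into Hoechst high-intensity objects or normal cells, normal cells into healthy, pyknosed or fragmented nuclei, and pyknosed cells into mitotic or apoptotic.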

[1] = 12 h, 1 µM, compound concentration 1 uM
[2] = 12 h, 10 µM, compound concentration 10 uM
[3] = 24 h, 1 µM, compound concentration 1 uM
[4] = 24 h, 10 µM, compound concentration 10 uM
[5] = 48 h, 1 µM, compound concentration 1 uM
[6] = 48 h, 10 µM, compound concentration 10 uM

CN(C)C(=O)Cn1cc(-c2ccc(-c3nnc4ccccn34)cc2)cn1
Population Apoptotic (%) [1]: 90% | Population Fragmented Nuclei (%) [1]: 25% and 22% | Population Healthy Nuclei (%) [1]: 66% and 68% | Population Hoechst High Intensity Objects (%) [1]: 1% and 0% | Population Membrane Permeable-Phenotype (%) [1]: 6% and 3% | Population Mitochondria Different-Phenotype (%) [1]: 1% and 6% | Population Mitotic Cells (%) [1]: 9% | Population Normal (%) [1]: 98% and 99% | Population Pyknosed Nuclei (%) [1]: 8% and 9% | Population Tubulin-Different-Phenotype (%) [1]: 3% and 4% | Total Cell Count [1]: 251 and 123 | Population Apoptotic (%) [2]: 95% and 90% | Population Fragmented Nuclei (%) [2]: 26% and 11% | Population Healthy Nuclei (%) [2]: 65% and 81% | Population Hoechst High Intensity Objects (%) [2]: 1% | Population Membrane Permeable-Phenotype (%) [2]: 4% | Population Mitochondria Different-Phenotype (%) [2]: 1% and 0% | Population Mitotic Cells (%) [2]: 4% and 10% | Population Normal (%) [2]: 98% | Population Pyknosed Nuclei (%) [2]: 7% | Population Tubulin-Different-Phenotype (%) [2]: 3% | Total Cell Count [2]: 298 and 140 | Population Apoptotic (%) [3]: 94% and 100% | Population Fragmented Nuclei (%) [3]: 22% and 17% | Population Healthy Nuclei (%) [3]: 71% and 74% | Population Hoechst High Intensity Objects (%) [3]: 0% | Population Membrane Permeable-Phenotype (%) [3]: 4% and 7% | Population Mitochondria Different-Phenotype (%) [3]: 2% and 7% | Population Mitotic Cells (%) [3]: 5% and 0% | Population Normal (%) [3]: 99% and 100% | Population Pyknosed Nuclei (%) [3]: 5% and 8% | Population Tubulin-Different-Phenotype (%) [3]: 1% and 4% | Total Cell Count [3]: 315 and 131 | Population Apoptotic (%) [4]: 86% and 87% | Population Fragmented Nuclei (%) [4]: 22% and 10% | Population Healthy Nuclei (%) [4]: 66% and 85% | Population Hoechst High Intensity Objects (%) [4]: 2% and 1% | Population Membrane Permeable-Phenotype (%) [4]: 4% and 7% | Population Mitochondria Different-Phenotype (%) [4]: 1% | Population Mitotic Cells (%) [4]: 13% and 12% | Population Normal (%) [4]: 97% and 98% | Population Pyknosed Nuclei (%) [4]: 11% and 4% | Population Tubulin-Different-Phenotype (%) [4]: 2% and 3% | Total Cell Count [4]: 333 and 180 | Population Apoptotic (%) [5]: 87% and 93% | Population Fragmented Nuclei (%) [5]: 16% and 11% | Population Healthy Nuclei (%) [5]: 75% and 67% | Population Hoechst High Intensity Objects (%) [5]: 2% | Population Membrane Permeable-Phenotype (%) [5]: 4% and 7% | Population Mitochondria Different-Phenotype (%) [5]: 2% and 3% | Population Mitotic Cells (%) [5]: 12% and 6% | Population Normal (%) [5]: 97% | Population Pyknosed Nuclei (%) [5]: 7% and 20% | Population Tubulin-Different-Phenotype (%) [5]: 1% and 3% | Total Cell Count [5]: 426 and 158 | Population Apoptotic (%) [6]: 95% and 85% | Population Fragmented Nuclei (%) [6]: 21% and 8% | Population Healthy Nuclei (%) [6]: 67% and 81% | Population Hoechst High Intensity Objects (%) [6]: 3% and 2% | Population Membrane Permeable-Phenotype (%) [6]: 8% and 6% | Population Mitochondria Different-Phenotype (%) [6]: 4% and 2% | Population Mitotic Cells (%) [6]: 4% and 14% | Population Normal (%) [6]: 96% and 97% | Population Pyknosed Nuclei (%) [6]: 11% and 9% | Population Tubulin-Different-Phenotype (%) [6]: 4% and 2% | Total Cell Count [6]: 418 and 284

COc1ccccc1N1CCN(CCCCNC(=O)c2ccc3ccccc3c2)CC1.Cl
Population Apoptotic (%) [1]: 68% and 42% | Population Fragmented Nuclei (%) [1]: 18% and 17% | Population Healthy Nuclei (%) [1]: 69% and 75% | Population Mitochondria Different-Phenotype (%) [1]: 8% and 15% | Population Mitotic Cells (%) [1]: 31% and 57% | Population Normal (%) [1]: 95% and 97% | Total Cell Count [1]: 243 and 99 | Population Apoptotic (%) [2]: 78% and 65% | Population Fragmented Nuclei (%) [2]: 30% and 17% | Population Healthy Nuclei (%) [2]: 39% and 51% | Population Mitochondria Different-Phenotype (%) [2]: 80% and 94% | Population Mitotic Cells (%) [2]: 21% and 34% | Population Normal (%) [2]: 91% and 93% | Population Pyknosed Nuclei (%) [2]: 30% | Total Cell Count [2]: 222 and 111 | Population Apoptotic (%) [3]: 78% and 80% | Population Fragmented Nuclei (%) [3]: 18% and 21% | Population Healthy Nuclei (%) [3]: 68% | Population Mitochondria Different-Phenotype (%) [3]: 9% and 11% | Population Mitotic Cells (%) [3]: 21% and 20% | Population Normal (%) [3]: 96% and 98% | Population Pyknosed Nuclei (%) [3]: 9% | Total Cell Count [3]: 262 and 103 | Population Apoptotic (%) [4]: 90% and 100% | Population Fragmented Nuclei (%) [4]: 35% and 19% | Population Healthy Nuclei (%) [4]: 32% and 61% | Population Mitochondria Different-Phenotype (%) [4]: 78% and 93% | Population Mitotic Cells (%) [4]: 10% and 0% | Population Normal (%) [4]: 93% | Population Pyknosed Nuclei (%) [4]: 31% | Total Cell Count [4]: 234 and 125 | Population Apoptotic (%) [5]: 72% and 88% | Population Fragmented Nuclei (%) [5]: 19% and 17% | Population Healthy Nuclei (%) [5]: 71% and 64% | Population Mitochondria Different-Phenotype (%) [5]: 3% | Population Mitotic Cells (%) [5]: 27% and 12% | Population Normal (%) [5]: 95% and 96% | Population Pyknosed Nuclei (%) [5]: 9% | Total Cell Count [5]: 362 and 144 | Population Apoptotic (%) [6]: 93% and 86% | Population Fragmented Nuclei (%) [6]: 38% and 23% | Population Healthy Nuclei (%) [6]: 27% and 37% | Population Mitochondria Different-Phenotype (%) [6]: 69% and 77% | Population Mitotic Cells (%) [6]: 6% and 13% | Population Normal (%) [6]: 91% and 87% | Population Pyknosed Nuclei (%) [6]: 34% and 39% | Total Cell Count [6]: 256 and 111
